Compounds with a hit are over-represented: about 2.2% of the library has one in this group of screens.
DAGLB inhibitor: DAGLB lipase inhibitors, primary screen, biochemical, fluorescence, HTS | Diacylglycerol lipase-beta (Homo sapiens), Q8NCG7 | inhibition, % at 5.17 µM | HEK293T DAGLB membrane lysate, EnzChek fluorogenic substrate | 340,000 compounds, 0.059% hits; in the data active = inhibition above about 34%;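 note: 0% = enzyme with vehicle and 100% = wells lacking enzyme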
Target sequence (Q8NCG7 whole entry, looked up): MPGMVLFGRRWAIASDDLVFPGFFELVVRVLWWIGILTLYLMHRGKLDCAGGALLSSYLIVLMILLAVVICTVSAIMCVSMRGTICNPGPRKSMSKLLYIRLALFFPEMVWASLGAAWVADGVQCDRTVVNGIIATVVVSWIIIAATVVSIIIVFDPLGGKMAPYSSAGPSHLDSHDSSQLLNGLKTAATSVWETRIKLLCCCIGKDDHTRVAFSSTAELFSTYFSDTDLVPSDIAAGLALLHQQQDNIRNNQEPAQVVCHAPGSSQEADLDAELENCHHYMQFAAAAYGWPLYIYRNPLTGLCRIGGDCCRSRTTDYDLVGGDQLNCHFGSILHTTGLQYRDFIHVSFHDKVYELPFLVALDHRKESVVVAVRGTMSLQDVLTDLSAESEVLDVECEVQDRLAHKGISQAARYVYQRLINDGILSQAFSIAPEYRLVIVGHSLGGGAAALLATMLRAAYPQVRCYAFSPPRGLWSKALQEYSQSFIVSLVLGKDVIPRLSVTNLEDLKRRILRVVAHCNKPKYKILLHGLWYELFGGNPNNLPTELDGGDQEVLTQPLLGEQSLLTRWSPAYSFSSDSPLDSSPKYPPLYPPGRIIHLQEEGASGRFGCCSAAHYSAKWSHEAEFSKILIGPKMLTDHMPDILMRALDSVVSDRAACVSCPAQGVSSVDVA
DNA FID counter-1: compounds displacing fluorescent DNA intercalator, primary screen, artefact control for HCV NS3 helicase inhibitor project, biochemical, FID fluorescence. DNA fluorescent intercalator displacement. inhibition, % at 7.9 µM. 290,000 compounds, 0.17% hits. AID 1845, 2009;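 note: 0% = vehicle and 100% = reference compound; higher means more ethidium bromide displaced from hairpin DNA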
core dimer inh: inhibitors of HCV core protein dimerization, primary screen, biochemical, TR-FRET, high-throughput; inhibition, % at 5 µM; AID 1899, 2009; 300,000 compounds, 0.33% hits; TR-FRET GST/Flag-core106 dimerization, 1536-well;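 active = inhibition above the mean of all tested compounds plus 3 SD, set per screening campaign, cut at about 45% in these data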
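System: GST-tagged and Flag-tagged HCV core protein residues 1-106 / Input: core106 proteins, GST 13.5 nM and Flag 17 nM / Buffer or medium: KF-containing HEPES buffer, pH 7.45, DTT, CHAPS, BSA / Probe or stimulus: Eu-anti-GST and XL665-anti-Flag labelled anti-tag antibodies / Schedule: 4 h, 22.5 °C incubation / Technique: TR-FRET 671 and 617 nm emission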
GRK2 aptamer HTS: compounds blocking aptamer binding on GRK2 – biochemical, human GRK2, bead flow cytometry, HTS, primary screen; FAM-aptamer displacement from GRK2; inhibition of aptamer binding, % at 10 µM; 330,000 compounds, 0.59% hits;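 active = inhibition of aptamer binding above 40%, roughly 3 SD of noise, on plates passing a quality check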;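 note: median bead fluorescence of bound FAM aptamer so fluorescent compounds give negative values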
GPR7 antagonist: GPR7 receptor antagonists, primary screen, cell-based, fluorescence, single concentration. Neuropeptides B/W receptor type 1 (Homo sapiens), P48145. GPR7-expressing cells, fluorescence antagonist assay. inhibition, % at 4.4 µM. 290,000 compounds, 1.1% hits; in the data active = inhibition above about 16%, passing the limit was not always enough;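 note: cells stimulated with the agonist NPW; 0% = agonist with vehicle and 100% = vehicle without agonist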
HCV NS3 hel inh: inhibitors of HCV NS3 helicase, primary screen, biochemical, Cy5 molecular beacon fluorescence | inhibition, % at 10.9 µM | 290,000 compounds, 0.56% hits | NS3 helicase DNA unwinding | Hepatitis C virus NS3 helicase;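 active = inhibition above the mean of all tested compounds plus 3 SD, set per campaign, cut at about 35% in these data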;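 note: 0% = DMSO wells and 100% = thioflavine S control wells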
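System: HCV NS3 helicase fragment; control set: DMSO and thioflavine S; technique: Cy5 fluorescence at 0 and 60 min, beacon hairpin quenching; reagent: beacon DNA duplex substrate plus ATP; replicates: singlicate; schedule: 1 h reaction at 25 °C, ATP-initiated; medium: MOPS buffer pH 6.5 with MgCl2, DTT, Tween20, BSA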
NS3 hel confirm: HCV NS3 helicase inhibitors, retest, confirmation, biochemical, Cy5 molecular beacon fluorescence, triplicate | shares compounds with HCV NS3 hel inh | NS3 helicase DNA unwinding | inhibition, % at 10.9 µM | 1,600 compounds, 31% hits;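 active = inhibition above the mean of all tested compounds plus 3 SD, cutoff set per campaign, cut at about 36% in these data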
DNA FID counter-2: compounds displacing fluorescent DNA intercalator, artefact control for HCV NS3 helicase inhibitor project, biochemical, FID fluorescence, triplicate | inhibition, % at 7.9 µM | AID 1945, 2009 | 1,600 compounds, 4% hits | DNA fluorescent intercalator displacement | shares compounds with HCV NS3 hel inh;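 note: 0% = vehicle and 100% = reference compound; higher means more displacement of ethidium bromide from the DNA hairpin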
The depositor's hits bear a star; nt = no result shown. Cut-off read from the data, not from the text of the source, unless noted: active = inhibition above about 37%; inactive = the rest.

SMILES	DAGLB inhibitor	DNA FID counter-1	core dimer inh	GRK2 aptamer HTS	GPR7 antagonist	HCV NS3 hel inh	NS3 hel confirm	DNA FID counter-2
CCOC(=O)c1sc(NC(=O)CSc2n[nH]c(-c3ccncc3)n2)c(C#N)c1C	2	-4	0	1	6	5	nt	nt
COc1ccccc1CNS(=O)(=O)c1ccc2c(c1)CCCN2C(C)=O	-3	-19	11	0	-5	4	nt	nt
COCCN(C(=O)CNC(=O)c1ccco1)C(C(=O)NC1CCCC1)c1ccc(OC)cc1 (stereo unspecified)	-2	-37	-16	0	-7	44*	-4	6
COc1ccccc1C(=O)NC1CCN(C(=O)Nc2ccc(F)cc2)CC1	-2	-14	-12	0	5	14	nt	nt
CC1(C)Cc2c(cnn2-c2cccc(F)c2)C(NC(=O)CSc2ccccn2)C1 (stereo unspecified)	1	-44	6	2	-13	5	nt	nt
CC1CCCN(C(=O)CCS(=O)(=O)c2ccc3c(c2)NC(=O)C(C)S3)C1 (stereo unspecified)	-2	-42	-14	4	-8	44*	-16	-24
CC(C)C/C(O)=C/c1nc2cc(Cl)ccc2oc1=O	1	-8	-16	0	-5	38*	-1	12
O=C(CN1C(=O)C2CC=CCC2C1=O)NCC1COc2ccccc2O1 (stereo unspecified)	1	-6	-5	0	21	85*	-19	6
Cc1cccc(NC(=O)Nc2cccc(C)n2)n1	2	-6	-6	0	-11	39*	-8	1
CN1CCN(c2ccc(Cl)cc2NC(=O)CCN2C(=O)c3ccccc3C2=O)CC1	-2	10	-3	0	-4	-59	nt	nt
Cc1ccc(S(=O)(=O)Nc2cccc(C(=O)NCCCN3CCOCC3)c2)cc1F	0	nt	-3	0	nt	nt	nt	nt
CCc1ccc(CN2CCC(n3nccc3NC(=O)c3ccccc3)CC2)o1	-1	-2	-16	0	-6	0	nt	nt
O=C(O)CCc1ccc(-c2cccs2)n1Cc1ccco1	5	-28	2	1	-9	41*	-11	-7
COCCn1c(=S)[nH]c2sc3c(c2c1=O)CCCC3	-1	-19	-9	3	-8	52*	-9	-6
O=C(N/N=C/c1ccc([N+](=O)[O-])o1)c1cc(-c2cccc(Br)c2)nc2ccccc12	4	-18	71*	0	-11	41*	38*	18
C=CCn1c(C)nnc1SCC(=O)Nc1cc(S(=O)(=O)N2CCCC2)ccc1Cl	2	nt	nt	nt	nt	nt	nt	nt
O=[N+]([O-])c1ccccc1S(=O)(=O)NCCSc1ccccc1	-6	6	-1	1	-10	-10	nt	nt
O=C(O)/C(=C\c1cccc([N+](=O)[O-])c1)c1ccc(S(=O)(=O)N2CCCCC2)s1	7	-16	7	1	-6	44*	54*	-14
Cc1cc(/C=N/NC(=O)C(O)(c2ccccc2)c2ccccc2)c(C)n1-c1cccc(C(=O)O)c1	3	-27	-5	5	-7	51*	72*	-37
Cc1ccc(C)c(NC(=O)c2cc(C)nc3ccccc23)c1	-3	-26	-5	0	-3	55*	-2	0
CC/C(C)=C1/NC(=O)NC1=O	-1	nt	nt	nt	nt	nt	nt	nt
Cc1nnc(SCC(=O)N2CCN(c3ccccc3)CC2)n(N)c1=O	0	-1	1	1	-4	-5	nt	nt
O=c1c2ccccc2c(=O)n2n1Cc1ccccc1C2	0	-6	-2	2	-9	-1	nt	nt
CCN(CC)c1ccc(N=C2C(=O)Nc3ccccc32)cc1	2	-9	0	2	-11	45*	19	22
CCc1ccc(CN2CCCC(C(=O)N3CCCCC3)C2)cc1 (stereo unspecified)	-3	3	5	0	-11	-4	nt	nt
SMILES	DAGLB inhibitor	DNA FID counter-1	core dimer inh	GRK2 aptamer HTS	GPR7 antagonist	HCV NS3 hel inh	NS3 hel confirm	DNA FID counter-2
O=C(NC1CCCC1)C(=O)N(c1ccccc1F)C(C(=O)NCC1CCCO1)c1cccs1 (stereo unspecified)	-1	-28	-15	0	-4	36*	-15	-36
CC(=O)NC1C(=O)N(CCc2ccccc2)c2ccc(Br)cc21 (stereo unspecified)	-5	-6	nt	nt	22	-4	nt	nt
CSCCC(NS(=O)(=O)c1ccccc1F)C(=O)NC(C)c1ccccc1 (stereo unspecified)	1	-2	1	0	0	-7	nt	nt
Cc1cccc(NC(=S)N/N=C/c2c[nH]c3ccccc23)c1	2	3	-14	0	-5	-30	nt	nt
O=C(/C(=N/N=C/c1ccc(O)c(O)c1O)c1ccccc1)c1ccccc1	14	-16	33	1	-6	49*	1	27
O=C(COC(=O)C1CC2C=CC1C2)Nc1ccc([N+](=O)[O-])cc1 (stereo unspecified)	0	nt	nt	6	nt	nt	nt	nt
NNc1nc2sc3c(c2c(=O)n1Cc1ccccc1)CCC3	0	-11	20	0	-8	44*	10	-16
O=C(O)c1cccc(S(=O)(=O)N2CCCC(c3nc4c(nnn4Cc4ccc(F)cc4)c(=O)[nH]3)C2)c1 (stereo unspecified)	1	-15	1	18	4	40*	-1	-25
CCOc1ccccc1N1CCN(C(=O)CSc2ccc3c(c2)OCCO3)CC1	3	nt	nt	0	nt	nt	nt	nt
O=C1OC(/C=C/c2ccc(Cl)cc2)=NC/1=C/c1ccco1	3	-17	21	1	-15	41*	-2	3
Cc1cc(/C=C2\C(=N)N3N=C(C(C)C)SC3=NC2=O)c(C)n1-c1ccccc1	0	-5	14	0	1	51*	-1	2
N#Cc1ccc(CSc2nnc(-c3ccccc3)n2Cc2ccco2)cc1	1	-17	8	0	13	0	nt	nt
O=S(=O)(CCN1CCN(c2ccccc2O)CC1)c1cc(Cl)ccc1Cl	1	nt	nt	nt	nt	nt	nt	nt
Cc1cccc(NC(=S)Nc2ccc(N3CCOCC3)cc2)c1C	7	-3	-6	3	1	40*	-14	-2

Compound activity: PubChem, several laboratories
